Drawing on ChEMBL document CHEMBL3046951, “Volatile constituents from the leaves of Callicarpa japonica Thunb. and their antibacterial activities” (2004), this text covers inhibition of growth for one compound.

Common to all, as to assay type: functional
For one assay, the system named is Staphylococcus aureus. Description: Antimicrobial activity against Staphylococcus aureus ATCC 25923 assessed as growth inhibition rate at 9.84 mg/l after 72 hr by spectrophotometry. Conditions: ATCC 25923, 72 h, read-out: GI.
The test system of the next assay is Bacillus cereus. Description: Antimicrobial activity against Bacillus cereus ATCC 11778 assessed as growth inhibition rate at 9.84 mg/l after 72 hr by spectrophotometry. Conditions: ATCC 11778, 72 h, read-out: GI. In short, it runs like this: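 Pure volatile compounds (>95% purity) from the leaf extract were tested against B. cereus grown at 30 °C in nutrient broth from an 18 h subculture. Optical density was read in a Bioscreen C every 24 h over 72 h, and activity was compared with a 10% Tween 80 control.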

Another assay relates to Escherichia coli. Description: Antimicrobial activity against Escherichia coli O157:H7 ATCC 43894 assessed as growth inhibition rate at 9.84 mg/l after 72 hr by spectrophotometry. Conditions: O157:H7 ATCC 43894, 72 h, read-out: GI. In short, it runs like this:
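Authentic volatiles (>95% purity; 2,4-heptadienal 90%) tested against 18 h subcultures. Growth media: E. coli O157:H7 and S. aureus in tryptic soy broth at 37 °C; L. monocytogenes in tryptic soy broth at 30 °C; V. parahaemolyticus in tryptic soy broth + 3% NaCl at 37 °C; S. typhimurium in nutrient broth at 30 °C. Bioscreen C OD every 24 h for 72 h versus 10% Tween 80 control.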

The subject of the next assay is Listeria monocytogenes. The assay is described as follows: Antimicrobial activity against Listeria monocytogenes ATCC 19111 assessed as growth inhibition rate at 9.84 mg/l after 72 hr by spectrophotometry. Conditions: ATCC 19111, 72 h, read-out: GI. In short, it runs like this:
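Pure volatile compounds (>95% purity) tested on Listeria monocytogenes ATCC 19111 in tryptic soy broth at 30 °C. Inoculum: 24 h culture subcultured (0.1 mL into 9.9 mL broth) and grown 18 h. Growth followed by Bioscreen C optical density every 24 h for 72 h against a 10% Tween 80 control.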

In the next assay the test system is Salmonella typhimurium. Description: Antimicrobial activity against Salmonella enterica subsp. enterica serovar Typhimurium ATCC 14028 assessed as growth inhibition rate at 9.84 mg/l after 72 hr by spectrophotometry. The conditions noted are these: ATCC 14028, 72 h, read-out: GI.
A further assay has as its system Vibrio parahaemolyticus. The assay is described as follows: Antimicrobial activity against Vibrio parahaemolyticus ATCC 33844 assessed as growth inhibition rate at 9.84 mg/l after 72 hr by spectrophotometry. Conditions: ATCC 33844, 72 h, read-out: GI.

Consider `CCCCCCO` [1-HEXANOL], for which the inhibition of growth at 9.84 µg/mL was found to be 6.9% in the assay on Staphylococcus aureus; 3.6% in the assay on Bacillus cereus; 16.9% with Escherichia coli; 4.2% in the assay with Listeria monocytogenes; 23.3% with Salmonella typhimurium; 27.1% with Vibrio parahaemolyticus.
